pIC50: −log10 of the molar value. Calls of active or inactive are those of the source. No cut-off for these calls is given here.
What was measured:
[1] = target: Serine/threonine-protein kinase PAK 4 (Homo sapiens, UniProt O96013); experiment: Inhibition of full length recombinant human N-terminal GST/His6-tagged PAK4 expressed in baculovirus infected sf9 insect cells using tetra LRRWSLG as substrate preincubated for 20 min followed by [gamma33P]ATP addition and measured after 120 mins by Hotspot assay
[2] = target: Voltage-gated inwardly rectifying potassium channel KCNH2 (Homo sapiens, UniProt Q12809); experiment: Inhibition of human ERG
[3] = target: Tyrosine-protein kinase ABL1 (Homo sapiens) (UniProt P00519); experiment: Inhibition of ABL1 (unknown origin) assessed as residual activity at 0.1 uM preincubated for 20 min followed by [gamma33P]ATP addition and measured after 120 mins by Hotspot assay relative to control; conditions: time 140.0 min
Procedure, shortened: (§1)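 Radiometric HotSpot kinase assay. Kinase and substrate are combined in 20 mM Hepes pH 7.5, 10 mM MgCl2, 1 mM EGTA, 0.02% Brij35, 0.02 mg/mL BSA, 0.1 mM Na3VO4, 2 mM DTT and 1% DMSO. Compound is added and preincubated 20 min at room temperature. The reaction starts with ATP plus 33P-ATP at 10 µM final and runs 120 min at 25 °C. Filter-binding read-out, given as % activity remaining versus DMSO.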

[4] = target: RAC-alpha serine/threonine-protein kinase (Homo sapiens) (UniProt P31749); experiment: Inhibition of AKT1 (unknown origin) assessed as residual activity at 0.1 uM preincubated for 20 min followed by [gamma33P]ATP addition and measured after 120 mins by Hotspot assay relative to control; conditions: time 140.0 min; procedure, shortened: as §1
[5] = target: ALK tyrosine kinase receptor (Homo sapiens) (UniProt Q9UM73); experiment: Inhibition of ALK (unknown origin) assessed as residual activity at 0.1 uM preincubated for 20 min followed by [gamma33P]ATP addition and measured after 120 mins by Hotspot assay relative to control; conditions: time 140.0 min; procedure, shortened: as §1
[6] = target: Aurora kinase A (Homo sapiens) (UniProt O14965); experiment: Inhibition of AuroraA (unknown origin) assessed as residual activity at 0.1 uM preincubated for 20 min followed by [gamma33P]ATP addition and measured after 120 mins by Hotspot assay relative to control; conditions: time 140.0 min; procedure, shortened: as §1
[7] = target: Mast/stem cell growth factor receptor Kit (Homo sapiens) (UniProt P10721); experiment: Inhibition of c-Kit (unknown origin) assessed as residual activity at 0.1 uM preincubated for 20 min followed by [gamma33P]ATP addition and measured after 120 mins by Hotspot assay relative to control; conditions: time 140.0 min; procedure, shortened: as §1
[8] = target: Mitogen-activated protein kinase 3 (Homo sapiens) (UniProt P27361); experiment: Inhibition of ERK1 (unknown origin) assessed as residual activity at 0.1 uM preincubated for 20 min followed by [gamma33P]ATP addition and measured after 120 mins by Hotspot assay relative to control; conditions: time 140.0 min; procedure, shortened: as §1
[9] = target: Receptor-type tyrosine-protein kinase FLT3 (Homo sapiens) (UniProt P36888); experiment: Inhibition of FLT3 (unknown origin) assessed as residual activity at 0.1 uM preincubated for 20 min followed by [gamma33P]ATP addition and measured after 120 mins by Hotspot assay relative to control; conditions: time 140.0 min; procedure, shortened: as §1
[10] = target: Mitogen-activated protein kinase kinase kinase kinase 1 (Homo sapiens) (UniProt Q92918); experiment: Inhibition of MAP4K1 (unknown origin) assessed as residual activity at 0.1 uM preincubated for 20 min followed by [gamma33P]ATP addition and measured after 120 mins by Hotspot assay relative to control; conditions: time 140.0 min; procedure, shortened: as §1
[11] = target: Dual specificity mitogen-activated protein kinase kinase 1 (Homo sapiens) (UniProt Q02750); experiment: Inhibition of MEK1 (unknown origin) assessed as residual activity at 0.1 uM preincubated for 20 min followed by [gamma33P]ATP addition and measured after 120 mins by Hotspot assay relative to control; conditions: time 140.0 min; procedure, shortened: as §1
[12] = target: Serine/threonine-protein kinase 24 (Homo sapiens) (UniProt Q9Y6E0); experiment: Inhibition of STK24 (unknown origin) assessed as residual activity at 0.1 uM preincubated for 20 min followed by [gamma33P]ATP addition and measured after 120 mins by Hotspot assay relative to control; conditions: time 140.0 min; procedure, shortened: as §1
[13] = target: Serine/threonine-protein kinase PAK 6 (Homo sapiens) (UniProt Q9NQU5); experiment: Inhibtion of full length recombinant human N-terminal GST/His6-tagged PAK6 expressed in sf9 insect cells assessed as residual activity at 0.1 uM using tetra LRRWSLG as substrate preincubated for 20 min followed by [gamma33P]ATP addition and measured after 120 mins by Hotspot assay relative to control; conditions: time 140.0 min; procedure, shortened: as §1
[14] = target: Tyrosine-protein kinase SYK (Homo sapiens) (UniProt P43405); experiment: Inhibition of SYK (unknown origin) assessed as residual activity at 0.1 uM preincubated for 20 min followed by [gamma33P]ATP addition and measured after 120 mins by Hotspot assay relative to control; conditions: time 140.0 min; procedure, shortened: as §1
[15] = test system: HCT-116; experiment: Antiproliferative activity against human HCT-116 cells assessed as growth inhibition at 1 uM after 72 hrs by Cell Titer-Glo assay relative to control; assay type: functional; conditions: read-out: GI
Procedure, shortened: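 Cells kept at 37 °C in 5% CO2 and plated at 4000 per well. Treated with compound for 72 h. Viability read by CellTiter-Glo luminescence. Each compound run in duplicate, data as means ± SD.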

[16] = test system: MDA-MB-231; experiment: Antimigratory activity against human MDA-MB-231 cells after 24 hrs by inverted microscopic based Wound healing assay; assay type: functional, cell-based; conditions: dose 0.25-1 µM
Procedure, shortened: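 Cells grown to confluence and scratched with a sterile pipette tip, or placed at 1×10^5 cells in serum-free DMEM with 0.1% […] in the upper part of Matrigel-coated Boyden chambers over DMEM with 10% FBS. Compound treatment for 24 h at 37 °C. Read-out is wound distance from images or the count of invaded cells on the lower filter face after fixing and staining. Data given as means ± SD.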

[17] = target: Serine/threonine-protein kinase PAK 1 (Homo sapiens, UniProt Q13153); experiment: Inhibition of PAK1 in human MDA-MB-231 cells assessed as reduction in snail protein expression at 2.5 to 20 uM after 1 to 24 hrs by Western blot analysis; assay type: cell-based; conditions: dose 2.5-20 µM, time 1-24 hrs
Procedure, shortened: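 Whole-cell extracts made from 1×10^6 treated cells in RIPA buffer (50 mM Tris/HCl pH 7.4, 150 mM NaCl, 1% NP-40, 0.25% deoxycholate, 1 mM EDTA, protease inhibitors). Proteins separated by SDS-PAGE, blotted to PVDF and blocked in 5% milk in TBS-T. Membranes probed for PAK1, phospho-PAK1 Ser144, Snail and actin, with β-actin as loading control. ECL detection.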

Serine/threonine-protein kinase PAK 4, sequence (O96013 whole entry): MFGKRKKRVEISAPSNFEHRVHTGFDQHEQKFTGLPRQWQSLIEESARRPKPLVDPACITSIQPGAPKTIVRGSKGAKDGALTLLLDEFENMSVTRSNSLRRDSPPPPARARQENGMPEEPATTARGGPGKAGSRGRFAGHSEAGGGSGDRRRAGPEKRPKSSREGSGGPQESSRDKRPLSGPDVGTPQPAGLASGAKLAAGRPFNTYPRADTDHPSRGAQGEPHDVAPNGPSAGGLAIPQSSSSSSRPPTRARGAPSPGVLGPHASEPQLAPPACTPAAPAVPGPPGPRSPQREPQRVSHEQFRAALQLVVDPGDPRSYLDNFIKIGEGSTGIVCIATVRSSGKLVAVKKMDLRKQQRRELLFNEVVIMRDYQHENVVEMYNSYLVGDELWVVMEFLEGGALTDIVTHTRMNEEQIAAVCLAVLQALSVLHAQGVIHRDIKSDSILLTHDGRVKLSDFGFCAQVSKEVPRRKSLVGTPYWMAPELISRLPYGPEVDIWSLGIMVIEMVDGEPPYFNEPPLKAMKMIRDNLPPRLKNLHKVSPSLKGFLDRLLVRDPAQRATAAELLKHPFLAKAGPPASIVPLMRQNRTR
Aurora kinase A (Homo sapiens), sequence (O14965 whole entry): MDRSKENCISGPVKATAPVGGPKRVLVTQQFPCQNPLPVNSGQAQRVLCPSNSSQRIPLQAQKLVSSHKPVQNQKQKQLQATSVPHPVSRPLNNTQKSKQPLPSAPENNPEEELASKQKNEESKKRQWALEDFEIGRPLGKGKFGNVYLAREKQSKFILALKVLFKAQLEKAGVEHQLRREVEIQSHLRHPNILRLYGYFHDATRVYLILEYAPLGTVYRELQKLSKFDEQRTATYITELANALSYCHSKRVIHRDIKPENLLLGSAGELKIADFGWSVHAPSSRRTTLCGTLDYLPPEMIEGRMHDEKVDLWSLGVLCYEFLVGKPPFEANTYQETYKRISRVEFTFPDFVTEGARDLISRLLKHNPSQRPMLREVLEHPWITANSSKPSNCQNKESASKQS
Serine/threonine-protein kinase PAK 6 (Homo sapiens), sequence (Q9NQU5 whole entry, looked up): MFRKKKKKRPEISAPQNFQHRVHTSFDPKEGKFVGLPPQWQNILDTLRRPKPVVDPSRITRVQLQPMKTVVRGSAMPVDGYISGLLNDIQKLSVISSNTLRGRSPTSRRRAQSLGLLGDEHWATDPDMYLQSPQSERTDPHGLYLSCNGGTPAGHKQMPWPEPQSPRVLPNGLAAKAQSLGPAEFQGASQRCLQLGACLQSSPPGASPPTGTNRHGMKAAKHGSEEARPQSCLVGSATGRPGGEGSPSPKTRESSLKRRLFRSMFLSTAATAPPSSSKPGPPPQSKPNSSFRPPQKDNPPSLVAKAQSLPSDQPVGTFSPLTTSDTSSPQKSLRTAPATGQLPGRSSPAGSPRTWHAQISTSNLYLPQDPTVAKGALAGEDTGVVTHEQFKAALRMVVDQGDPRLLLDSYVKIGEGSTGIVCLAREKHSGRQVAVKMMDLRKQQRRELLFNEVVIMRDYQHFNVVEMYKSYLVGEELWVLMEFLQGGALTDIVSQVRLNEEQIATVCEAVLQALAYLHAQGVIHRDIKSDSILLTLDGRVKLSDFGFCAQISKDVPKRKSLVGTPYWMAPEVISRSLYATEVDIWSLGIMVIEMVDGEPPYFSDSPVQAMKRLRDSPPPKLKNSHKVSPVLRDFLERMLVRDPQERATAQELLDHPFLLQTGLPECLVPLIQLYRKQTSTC
RAC-alpha serine/threonine-protein kinase (Homo sapiens), sequence (P31749 whole entry): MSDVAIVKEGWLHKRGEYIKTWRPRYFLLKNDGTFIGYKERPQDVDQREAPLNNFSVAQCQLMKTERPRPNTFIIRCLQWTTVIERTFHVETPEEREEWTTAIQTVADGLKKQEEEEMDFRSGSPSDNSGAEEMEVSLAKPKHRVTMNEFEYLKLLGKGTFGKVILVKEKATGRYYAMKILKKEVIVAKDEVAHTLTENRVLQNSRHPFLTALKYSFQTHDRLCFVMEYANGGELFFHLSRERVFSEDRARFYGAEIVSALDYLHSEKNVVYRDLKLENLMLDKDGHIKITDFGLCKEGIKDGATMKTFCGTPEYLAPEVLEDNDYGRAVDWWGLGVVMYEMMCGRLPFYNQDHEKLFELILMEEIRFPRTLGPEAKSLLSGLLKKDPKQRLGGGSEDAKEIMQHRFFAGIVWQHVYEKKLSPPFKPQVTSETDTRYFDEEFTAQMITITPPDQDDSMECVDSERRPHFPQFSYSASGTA
Serine/threonine-protein kinase 24 (Homo sapiens), sequence (Q9Y6E0 whole entry, looked up): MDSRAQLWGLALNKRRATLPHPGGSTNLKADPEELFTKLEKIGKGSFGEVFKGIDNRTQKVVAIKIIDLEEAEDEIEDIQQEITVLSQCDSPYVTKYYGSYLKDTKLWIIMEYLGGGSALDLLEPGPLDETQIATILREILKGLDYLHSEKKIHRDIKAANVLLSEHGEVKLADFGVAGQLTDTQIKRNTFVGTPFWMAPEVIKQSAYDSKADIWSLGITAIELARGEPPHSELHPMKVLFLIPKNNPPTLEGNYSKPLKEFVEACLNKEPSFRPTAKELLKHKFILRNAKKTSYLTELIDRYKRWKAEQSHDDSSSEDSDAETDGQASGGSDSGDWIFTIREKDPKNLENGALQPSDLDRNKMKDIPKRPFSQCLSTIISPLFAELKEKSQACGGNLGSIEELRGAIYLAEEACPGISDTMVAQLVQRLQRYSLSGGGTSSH
Mitogen-activated protein kinase 3 (Homo sapiens), sequence (P27361 whole entry): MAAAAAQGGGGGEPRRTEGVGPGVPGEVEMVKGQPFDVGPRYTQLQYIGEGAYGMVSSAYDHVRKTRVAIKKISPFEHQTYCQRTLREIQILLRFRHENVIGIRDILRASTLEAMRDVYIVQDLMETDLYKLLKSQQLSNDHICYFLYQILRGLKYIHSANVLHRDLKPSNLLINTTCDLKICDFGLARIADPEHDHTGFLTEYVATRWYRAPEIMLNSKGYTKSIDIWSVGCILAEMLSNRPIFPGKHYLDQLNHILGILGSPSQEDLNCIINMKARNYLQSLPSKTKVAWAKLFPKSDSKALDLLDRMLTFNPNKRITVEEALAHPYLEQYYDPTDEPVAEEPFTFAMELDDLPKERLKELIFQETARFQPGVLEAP
Mast/stem cell growth factor receptor Kit (Homo sapiens), sequence (P10721 whole entry): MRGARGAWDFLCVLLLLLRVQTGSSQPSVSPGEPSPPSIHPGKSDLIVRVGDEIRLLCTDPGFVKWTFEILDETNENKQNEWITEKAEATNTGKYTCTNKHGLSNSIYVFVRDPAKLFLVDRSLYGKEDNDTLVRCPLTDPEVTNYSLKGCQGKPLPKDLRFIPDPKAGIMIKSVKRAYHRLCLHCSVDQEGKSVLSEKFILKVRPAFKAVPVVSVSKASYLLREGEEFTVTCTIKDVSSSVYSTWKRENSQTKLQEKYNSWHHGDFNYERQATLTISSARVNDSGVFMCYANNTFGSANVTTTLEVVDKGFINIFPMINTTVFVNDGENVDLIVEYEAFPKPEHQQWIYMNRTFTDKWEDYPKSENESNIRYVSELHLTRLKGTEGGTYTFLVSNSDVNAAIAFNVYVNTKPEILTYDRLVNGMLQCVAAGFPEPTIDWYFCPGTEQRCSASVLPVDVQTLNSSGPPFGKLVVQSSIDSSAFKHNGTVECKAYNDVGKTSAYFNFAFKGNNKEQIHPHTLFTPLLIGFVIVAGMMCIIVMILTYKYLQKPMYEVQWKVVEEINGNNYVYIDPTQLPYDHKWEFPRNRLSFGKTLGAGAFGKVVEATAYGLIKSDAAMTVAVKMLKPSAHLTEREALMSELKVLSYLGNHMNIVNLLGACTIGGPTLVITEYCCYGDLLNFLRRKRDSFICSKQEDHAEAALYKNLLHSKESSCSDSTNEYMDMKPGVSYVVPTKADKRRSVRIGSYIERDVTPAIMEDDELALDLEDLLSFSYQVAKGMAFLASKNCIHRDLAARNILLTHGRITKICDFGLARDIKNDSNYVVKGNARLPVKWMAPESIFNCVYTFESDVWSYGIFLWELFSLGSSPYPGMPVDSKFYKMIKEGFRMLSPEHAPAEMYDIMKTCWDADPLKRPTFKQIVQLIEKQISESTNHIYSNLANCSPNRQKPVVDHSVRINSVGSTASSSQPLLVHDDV
Dual specificity mitogen-activated protein kinase kinase 1 (Homo sapiens), sequence (Q02750 whole entry): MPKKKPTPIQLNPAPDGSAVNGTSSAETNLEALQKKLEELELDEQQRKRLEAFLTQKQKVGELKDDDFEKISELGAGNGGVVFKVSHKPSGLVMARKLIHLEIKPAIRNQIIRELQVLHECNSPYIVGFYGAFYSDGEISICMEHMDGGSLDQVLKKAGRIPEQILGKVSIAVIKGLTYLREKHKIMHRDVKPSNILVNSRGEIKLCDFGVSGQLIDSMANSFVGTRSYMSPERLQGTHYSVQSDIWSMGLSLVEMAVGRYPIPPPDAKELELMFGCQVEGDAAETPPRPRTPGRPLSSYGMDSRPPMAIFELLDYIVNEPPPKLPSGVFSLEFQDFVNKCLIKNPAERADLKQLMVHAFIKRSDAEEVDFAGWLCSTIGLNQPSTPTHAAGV
Serine/threonine-protein kinase PAK 1, sequence (Q13153 whole entry): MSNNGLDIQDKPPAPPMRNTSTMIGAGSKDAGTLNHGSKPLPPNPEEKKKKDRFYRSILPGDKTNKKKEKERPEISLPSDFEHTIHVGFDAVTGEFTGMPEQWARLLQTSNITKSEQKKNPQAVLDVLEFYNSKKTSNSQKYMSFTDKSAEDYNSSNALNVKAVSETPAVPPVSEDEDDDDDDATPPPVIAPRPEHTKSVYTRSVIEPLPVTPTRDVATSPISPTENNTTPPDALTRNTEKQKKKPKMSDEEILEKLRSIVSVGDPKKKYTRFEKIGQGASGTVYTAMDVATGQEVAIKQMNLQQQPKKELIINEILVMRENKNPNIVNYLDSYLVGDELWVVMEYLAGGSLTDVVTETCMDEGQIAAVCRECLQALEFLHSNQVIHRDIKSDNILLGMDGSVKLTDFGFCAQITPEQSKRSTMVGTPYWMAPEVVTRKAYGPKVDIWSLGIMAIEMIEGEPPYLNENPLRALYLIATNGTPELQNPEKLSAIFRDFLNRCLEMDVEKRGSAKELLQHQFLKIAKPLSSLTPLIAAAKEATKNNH

pIC50 [1]: < 5.00
Activity [3]: 106%
Activity [4]: 98.8%
Activity [5]: 97%
Activity [6]: 87.8%
Activity [7]: 99.2%
Activity [8]: 99%
Activity [9]: 98.8%
Activity [10]: 89.6%
Activity [11]: 84.4%
Activity [12]: 64%
Activity [13]: 80%
Activity [14]: 94.2%
inhibition [17]: Active
SMILES: Cc1cccn(-c2ccc(-c3ccc4c(C(=O)NCc5ccncc5)n[nH]c4c3)c(Cl)c2)c1=O
pIC50 [2]: 4.80
inhibition of growth at 1 µM [15]: 8.73%
Activity [16]: Dose-dependent effect

— ChEMBL document CHEMBL4706541, “Design and synthesis of 1H-indazole-3-carboxamide derivatives as potent and selective PAK1 inhibitors with anti-tumour migration and invasion activities” (Eur J Med Chem, 2020)
